Experimental data: ChEMBL document CHEMBL2346629, “Discovery and characterization of novel allosteric FAK inhibitors” (Eur J Med Chem, 2013)

Tests used:
[1] = molecular target: Mitogen-activated protein kinase kinase kinase kinase 2 (Homo sapiens) (UniProt Q12851); experiment: Inhibition of GCK (unknown origin) using [gamma-33P]ATP assessed as residual activity at 3 uM
[2] = molecular target: Megakaryocyte-associated tyrosine-protein kinase (Homo sapiens) (UniProt P42679); experiment: Inhibition of CTK (unknown origin) using [gamma-33P]ATP assessed as residual activity at 3 uM
Method in brief: (§1)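 Reaction Biology HotSpot radiometric profiling panel of 288 kinases (261 wild-type, 27 mutant). Kinase activity was read out by incorporation of [γ-33P]ATP.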

[3] = molecular target: Protein kinase C epsilon type (Homo sapiens) (UniProt Q02156); experiment: Inhibition of PKCepsilon (unknown origin) using [gamma-33P]ATP assessed as residual activity at 3 uM
[4] = molecular target: Serine/threonine-protein kinase NLK (Homo sapiens) (UniProt Q9UBE8); experiment: Inhibition of NLK (unknown origin) using [gamma-33P]ATP assessed as residual activity at 3 uM
[5] = molecular target: Calcium/calmodulin-dependent protein kinase type II subunit beta (Homo sapiens) (UniProt Q13554); experiment: Inhibition of CAMK2b (unknown origin) using [gamma-33P]ATP assessed as residual activity at 3 uM
Method in brief: (§2)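 Radiometric profiling across 288 kinases (261 wild-type, 27 mutant), run as an outsourced service. Inhibition read out as [gamma-33P]ATP incorporation into substrate.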

[6] = molecular target: Mitogen-activated protein kinase kinase kinase kinase 4 (Homo sapiens, UniProt O95819); experiment: Inhibition of HGK (unknown origin) using [gamma-33P]ATP assessed as residual activity at 3 uM
[7] = molecular target: Ephrin type-A receptor 8 (Homo sapiens) (UniProt P29322); experiment: Inhibition of EPHA8 (unknown origin) using [gamma-33P]ATP assessed as residual activity at 3 uM; method in brief: as §1
[8] = molecular target: Tyrosine-protein kinase Lyn (Homo sapiens) (UniProt P07948); experiment: Inhibition of LYN-B (unknown origin) using [gamma-33P]ATP assessed as residual activity at 3 uM
Sequence of Tyrosine-protein kinase Lyn (Homo sapiens) (P07948 2-512 limits assumed): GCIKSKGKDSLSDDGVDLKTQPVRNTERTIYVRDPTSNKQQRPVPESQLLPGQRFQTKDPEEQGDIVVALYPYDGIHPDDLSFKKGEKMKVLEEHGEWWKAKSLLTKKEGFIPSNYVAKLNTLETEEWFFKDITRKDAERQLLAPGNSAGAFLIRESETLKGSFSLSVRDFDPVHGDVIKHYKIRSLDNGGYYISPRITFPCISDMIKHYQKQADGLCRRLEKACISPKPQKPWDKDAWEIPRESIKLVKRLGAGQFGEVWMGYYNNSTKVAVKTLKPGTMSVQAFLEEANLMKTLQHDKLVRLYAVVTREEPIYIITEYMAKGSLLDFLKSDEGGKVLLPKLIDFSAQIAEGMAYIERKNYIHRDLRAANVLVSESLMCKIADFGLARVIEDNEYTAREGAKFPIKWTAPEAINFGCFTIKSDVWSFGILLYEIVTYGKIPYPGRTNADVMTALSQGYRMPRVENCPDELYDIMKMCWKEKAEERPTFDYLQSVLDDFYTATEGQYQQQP
Method in brief: (§3)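 Radiometric kinase profiling service covering 288 kinases (261 wild-type, 27 mutant). Inhibition was read as incorporation from [γ-³³P]ATP.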

[9] = molecular target: High affinity nerve growth factor receptor (Homo sapiens) (UniProt P04629); experiment: Inhibition of TRKA (unknown origin) using [gamma-33P]ATP assessed as residual activity at 3 uM
Sequence of High affinity nerve growth factor receptor (Homo sapiens) (P04629 33-796 limits assumed): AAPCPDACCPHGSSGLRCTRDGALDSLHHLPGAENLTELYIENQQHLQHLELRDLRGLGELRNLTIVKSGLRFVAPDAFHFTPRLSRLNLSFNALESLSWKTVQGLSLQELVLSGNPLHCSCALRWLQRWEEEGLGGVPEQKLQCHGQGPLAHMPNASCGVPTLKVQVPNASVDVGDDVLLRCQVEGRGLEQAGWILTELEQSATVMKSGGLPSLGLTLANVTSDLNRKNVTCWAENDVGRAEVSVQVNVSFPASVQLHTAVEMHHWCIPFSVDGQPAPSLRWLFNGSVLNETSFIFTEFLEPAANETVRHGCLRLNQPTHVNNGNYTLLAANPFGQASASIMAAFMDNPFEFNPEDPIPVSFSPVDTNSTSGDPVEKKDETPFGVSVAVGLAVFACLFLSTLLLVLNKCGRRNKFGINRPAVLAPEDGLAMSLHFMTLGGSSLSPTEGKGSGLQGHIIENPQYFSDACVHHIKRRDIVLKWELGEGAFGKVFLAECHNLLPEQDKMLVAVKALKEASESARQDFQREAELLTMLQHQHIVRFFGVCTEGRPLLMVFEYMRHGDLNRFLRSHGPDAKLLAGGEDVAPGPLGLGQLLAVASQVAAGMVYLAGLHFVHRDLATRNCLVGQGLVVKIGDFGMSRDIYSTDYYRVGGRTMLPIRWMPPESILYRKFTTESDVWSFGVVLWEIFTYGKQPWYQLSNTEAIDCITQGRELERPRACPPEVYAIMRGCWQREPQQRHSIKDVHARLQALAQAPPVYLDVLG

[10] = molecular target: Dual specificity protein kinase CLK2 (Homo sapiens) (UniProt P49760); experiment: Inhibition of CLK2 (unknown origin) using [gamma-33P]ATP assessed as residual activity at 3 uM; method in brief: as §1
[11] = molecular target: cGMP-dependent protein kinase 1 (Homo sapiens) (UniProt Q13976); experiment: Inhibition of PKG1b (unknown origin) using [gamma-33P]ATP assessed as residual activity at 3 uM
[12] = molecular target: Myosin light chain kinase, smooth muscle (Homo sapiens, UniProt Q15746); experiment: Inhibition of MLCK (unknown origin) using [gamma-33P]ATP assessed as residual activity at 3 uM
Method in brief: (§4)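 Contract radiometric panel screen of 288 kinases (261 wild-type, 27 mutant). Inhibition was read by [gamma-33P]ATP radioactivity incorporation.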

[13] = molecular target: Ephrin type-B receptor 3 (Homo sapiens) (UniProt P54753); experiment: Inhibition of EPHB3 (unknown origin) using [gamma-33P]ATP assessed as residual activity at 3 uM; method in brief: as §1
[14] = tested on: Epidermal growth factor receptor (Homo sapiens), P00533 [T790M]; experiment: Inhibition of EGFR T790M mutant (unknown origin) using [gamma-33P]ATP assessed as residual activity at 3 uM; type: protein assay; method in brief: as §1
[15] = tested on: Proto-oncogene tyrosine-protein kinase Src (Homo sapiens), P12931 [T341M]; experiment: Inhibition of c-Src T341M mutant (unknown origin) using [gamma-33P]ATP assessed as residual activity at 3 uM
[16] = molecular target: Ribosomal protein S6 kinase beta-1 (Homo sapiens) (UniProt P23443); experiment: Inhibition of P70S6K (unknown origin) using [gamma-33P]ATP assessed as residual activity at 3 uM
[17] = molecular target: Ribosomal protein S6 kinase alpha-1 (Homo sapiens) (UniProt Q15418); experiment: Inhibition of RSK1 (unknown origin) using [gamma-33P]ATP assessed as residual activity at 3 uM
[18] = molecular target: CDK9/Cyclin K (Homo sapiens) (UniProt P50750+O75909); experiment: Inhibition of CDK9/cyclin K (unknown origin) using [gamma-33P]ATP assessed as residual activity at 3 uM; type: protein-complex assay; method in brief: as §2
[19] = molecular target: Protein kinase C iota type (Homo sapiens) (UniProt P41743); experiment: Inhibition of PKCiota (unknown origin) using [gamma-33P]ATP assessed as residual activity at 3 uM
[20] = molecular target: Serine/threonine-protein kinase Sgk1 (Homo sapiens) (UniProt O00141); experiment: Inhibition of SGK1 (unknown origin) using [gamma-33P]ATP assessed as residual activity at 3 uM
Sequence of Serine/threonine-protein kinase Sgk1 (Homo sapiens) (O00141 whole entry): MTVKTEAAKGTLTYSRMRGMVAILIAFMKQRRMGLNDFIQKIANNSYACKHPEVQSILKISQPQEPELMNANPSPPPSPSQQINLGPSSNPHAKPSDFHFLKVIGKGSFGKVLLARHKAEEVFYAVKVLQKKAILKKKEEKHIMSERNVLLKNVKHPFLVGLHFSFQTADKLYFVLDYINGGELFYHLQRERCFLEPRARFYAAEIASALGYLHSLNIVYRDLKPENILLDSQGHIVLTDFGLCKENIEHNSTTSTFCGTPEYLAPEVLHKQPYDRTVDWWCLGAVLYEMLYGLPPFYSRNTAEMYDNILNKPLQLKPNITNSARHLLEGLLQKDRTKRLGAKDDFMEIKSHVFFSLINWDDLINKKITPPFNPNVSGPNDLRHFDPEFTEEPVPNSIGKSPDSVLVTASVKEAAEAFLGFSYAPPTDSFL

[21] = molecular target: Angiopoietin-1 receptor (Homo sapiens) (UniProt Q02763); experiment: Inhibition of TIE2 (unknown origin) using [gamma-33P]ATP assessed as residual activity at 3 uM
Sequence of Angiopoietin-1 receptor (Homo sapiens) (Q02763 whole entry): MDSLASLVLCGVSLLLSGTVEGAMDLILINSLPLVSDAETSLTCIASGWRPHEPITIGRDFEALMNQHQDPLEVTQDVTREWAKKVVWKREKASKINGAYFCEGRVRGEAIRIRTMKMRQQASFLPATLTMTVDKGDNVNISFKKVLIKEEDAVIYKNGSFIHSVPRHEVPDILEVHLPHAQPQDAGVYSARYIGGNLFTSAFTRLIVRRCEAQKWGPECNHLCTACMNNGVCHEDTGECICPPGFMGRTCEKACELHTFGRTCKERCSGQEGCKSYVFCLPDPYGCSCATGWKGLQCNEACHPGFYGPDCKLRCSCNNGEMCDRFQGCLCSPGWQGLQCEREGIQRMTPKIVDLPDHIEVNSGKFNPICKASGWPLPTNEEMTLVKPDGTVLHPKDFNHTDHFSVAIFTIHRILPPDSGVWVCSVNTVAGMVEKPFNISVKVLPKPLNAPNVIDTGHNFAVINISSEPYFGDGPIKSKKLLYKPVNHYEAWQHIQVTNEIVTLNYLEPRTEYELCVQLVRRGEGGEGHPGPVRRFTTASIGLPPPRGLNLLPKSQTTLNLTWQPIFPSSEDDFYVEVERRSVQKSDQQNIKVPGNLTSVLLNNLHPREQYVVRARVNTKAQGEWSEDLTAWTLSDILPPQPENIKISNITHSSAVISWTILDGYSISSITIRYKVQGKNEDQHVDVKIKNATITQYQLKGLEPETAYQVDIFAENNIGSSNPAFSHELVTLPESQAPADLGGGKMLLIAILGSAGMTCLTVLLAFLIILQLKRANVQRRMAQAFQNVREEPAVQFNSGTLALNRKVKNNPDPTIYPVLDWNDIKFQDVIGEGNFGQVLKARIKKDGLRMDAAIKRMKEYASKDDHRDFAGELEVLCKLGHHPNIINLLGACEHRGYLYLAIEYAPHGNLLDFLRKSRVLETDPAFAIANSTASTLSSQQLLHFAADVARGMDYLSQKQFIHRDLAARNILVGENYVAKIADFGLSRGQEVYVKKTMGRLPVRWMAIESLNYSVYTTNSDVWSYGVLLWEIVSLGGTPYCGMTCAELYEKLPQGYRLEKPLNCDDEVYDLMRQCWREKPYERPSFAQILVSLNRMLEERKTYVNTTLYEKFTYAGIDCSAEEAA

[22] = molecular target: Protein kinase C delta type (Homo sapiens) (UniProt Q05655); experiment: Inhibition of PKCd (unknown origin) using [gamma-33P]ATP assessed as residual activity at 3 uM
[23] = molecular target: Maternal embryonic leucine zipper kinase (Homo sapiens) (UniProt Q14680); experiment: Inhibition of MELK (unknown origin) using [gamma-33P]ATP assessed as residual activity at 3 uM; method in brief: as §4
[24] = molecular target: Mitogen-activated protein kinase 11 (Homo sapiens) (UniProt Q15759); experiment: Inhibition of P38b (unknown origin) using [gamma-33P]ATP assessed as residual activity at 3 uM
[25] = molecular target: CDK6/cyclin D3 (Homo sapiens) (UniProt P30281+Q00534); experiment: Inhibition of CDK6/cyclin D3 (unknown origin) using [gamma-33P]ATP assessed as residual activity at 3 uM; type: protein-complex assay; method in brief: as §2
[26] = molecular target: Cyclin-dependent kinase 7/ cyclin H (Homo sapiens) (UniProt P51946+P50613); experiment: Inhibition of CDK7/cyclin H/MNAT1 (unknown origin) using [gamma-33P]ATP assessed as residual activity at 3 uM; type: protein-complex assay; method in brief: as §2
[27] = molecular target: Tyrosine-protein kinase Lck (Homo sapiens) (UniProt P06239); experiment: Inhibition of LCK (unknown origin) using [gamma-33P]ATP assessed as residual activity at 3 uM; method in brief: as §3
[28] = molecular target: Homeodomain-interacting protein kinase 2 (Homo sapiens) (UniProt Q9H2X6); experiment: Inhibition of HIPK2 (unknown origin) using [gamma-33P]ATP assessed as residual activity at 3 uM; method in brief: as §3
Sequence of Homeodomain-interacting protein kinase 2 (Homo sapiens) (Q9H2X6 whole entry, looked up): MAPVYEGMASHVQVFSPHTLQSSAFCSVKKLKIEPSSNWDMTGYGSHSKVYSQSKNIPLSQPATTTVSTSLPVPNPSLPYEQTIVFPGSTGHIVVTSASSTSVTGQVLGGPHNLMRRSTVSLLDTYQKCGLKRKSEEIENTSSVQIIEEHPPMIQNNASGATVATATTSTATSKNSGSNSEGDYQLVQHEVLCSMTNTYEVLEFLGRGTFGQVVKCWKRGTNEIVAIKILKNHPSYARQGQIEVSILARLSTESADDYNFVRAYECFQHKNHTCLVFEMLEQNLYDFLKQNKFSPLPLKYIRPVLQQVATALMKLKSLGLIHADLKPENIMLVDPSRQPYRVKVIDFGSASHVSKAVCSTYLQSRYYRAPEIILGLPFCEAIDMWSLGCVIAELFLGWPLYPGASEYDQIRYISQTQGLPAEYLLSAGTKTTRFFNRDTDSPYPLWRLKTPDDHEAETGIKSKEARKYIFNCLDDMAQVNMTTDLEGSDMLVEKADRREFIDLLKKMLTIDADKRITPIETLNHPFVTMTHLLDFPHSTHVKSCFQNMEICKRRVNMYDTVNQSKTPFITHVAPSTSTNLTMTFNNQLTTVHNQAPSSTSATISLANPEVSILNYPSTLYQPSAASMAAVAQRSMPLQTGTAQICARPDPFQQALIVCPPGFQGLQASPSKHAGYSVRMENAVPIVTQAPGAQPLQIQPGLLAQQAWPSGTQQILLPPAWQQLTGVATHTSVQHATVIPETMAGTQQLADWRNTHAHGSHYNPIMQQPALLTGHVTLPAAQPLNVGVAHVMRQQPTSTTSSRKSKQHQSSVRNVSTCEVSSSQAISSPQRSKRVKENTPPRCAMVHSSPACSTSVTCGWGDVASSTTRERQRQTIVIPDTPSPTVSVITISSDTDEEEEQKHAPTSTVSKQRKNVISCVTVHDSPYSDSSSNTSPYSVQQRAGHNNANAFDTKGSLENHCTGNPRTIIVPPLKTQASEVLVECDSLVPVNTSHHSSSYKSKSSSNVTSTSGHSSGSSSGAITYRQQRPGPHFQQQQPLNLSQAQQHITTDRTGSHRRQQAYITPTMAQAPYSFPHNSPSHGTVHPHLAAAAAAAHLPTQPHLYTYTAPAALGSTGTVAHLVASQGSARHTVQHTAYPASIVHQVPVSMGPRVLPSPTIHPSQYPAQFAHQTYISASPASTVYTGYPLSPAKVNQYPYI

[29] = molecular target: Proto-oncogene tyrosine-protein kinase receptor Ret (Homo sapiens) (UniProt P07949); experiment: Inhibition of RET (unknown origin) using [gamma-33P]ATP assessed as residual activity at 3 uM
[30] = molecular target: BDNF/NT-3 growth factors receptor (Homo sapiens) (UniProt Q16620); experiment: Inhibition of TRKB (unknown origin) using [gamma-33P]ATP assessed as residual activity at 3 uM

Sequence of Mitogen-activated protein kinase kinase kinase kinase 2 (Homo sapiens) (Q12851 whole entry): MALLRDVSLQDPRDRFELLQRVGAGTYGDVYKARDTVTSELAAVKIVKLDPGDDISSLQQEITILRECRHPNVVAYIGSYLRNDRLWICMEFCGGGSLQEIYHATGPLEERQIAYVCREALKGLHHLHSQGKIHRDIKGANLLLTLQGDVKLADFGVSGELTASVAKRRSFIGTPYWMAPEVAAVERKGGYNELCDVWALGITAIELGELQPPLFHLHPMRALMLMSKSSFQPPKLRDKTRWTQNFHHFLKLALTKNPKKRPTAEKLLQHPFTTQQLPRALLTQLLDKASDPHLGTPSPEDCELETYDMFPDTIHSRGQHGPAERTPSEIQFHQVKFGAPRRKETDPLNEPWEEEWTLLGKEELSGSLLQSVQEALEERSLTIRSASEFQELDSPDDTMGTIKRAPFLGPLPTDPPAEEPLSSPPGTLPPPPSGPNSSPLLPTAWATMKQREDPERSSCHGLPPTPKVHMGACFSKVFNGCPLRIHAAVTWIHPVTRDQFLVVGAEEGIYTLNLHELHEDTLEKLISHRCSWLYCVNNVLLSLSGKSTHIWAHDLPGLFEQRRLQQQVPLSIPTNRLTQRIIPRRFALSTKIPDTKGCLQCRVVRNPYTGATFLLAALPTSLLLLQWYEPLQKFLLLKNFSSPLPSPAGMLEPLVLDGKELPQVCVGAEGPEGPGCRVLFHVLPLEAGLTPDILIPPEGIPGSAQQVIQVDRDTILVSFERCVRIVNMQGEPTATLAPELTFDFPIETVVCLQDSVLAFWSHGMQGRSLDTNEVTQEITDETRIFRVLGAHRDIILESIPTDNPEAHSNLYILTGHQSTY

Q: Which Activity [1] does the source give for CCc1ccc(-c2ccc3c(c2)-c2[nH]ncc2S(=O)(=O)N3C)cc1 here?
A: 40%

Q: And the Activity [2]?
A: 96%

Q: And the Activity [3]?
A: 97%

Q: What about the Activity [4] of the same molecule?
A: 95%

Q: And the Activity [5]?
A: 90%

Q: And the Activity [6]?
A: 25%

Q: What about the Activity [7] of the same molecule?
A: 95%

Q: And the Activity [8]?
A: 78%

Q: And the Activity [9]?
A: 88%

Q: What about the Activity [10] of the same molecule?
A: 68%

Q: And the Activity [11]?
A: 102%

Q: And the Activity [12]?
A: 45%

Q: And the Activity [13]?
A: 95%

Q: And the Activity [14]?
A: 109%

Q: And the Activity [15]?
A: 77%

Q: What about the Activity [16] of the same molecule?
A: 95%

Q: What about the Activity [17] of the same molecule?
A: 96%

Q: And the Activity [18]?
A: 97%

Q: What about the Activity [19] of the same molecule?
A: 95%

Q: What about the Activity [20] of the same molecule?
A: 82%

Q: And the Activity [21]?
A: 91%

Q: And the Activity [22]?
A: 91%

Q: What about the Activity [23] of the same molecule?
A: 76%

Q: What about the Activity [24] of the same molecule?
A: 103%

Q: And the Activity [25]?
A: 102%

Q: And the Activity [26]?
A: 97%

Q: What about the Activity [27] of the same molecule?
A: 87%

Q: What about the Activity [28] of the same molecule?
A: 101%

Q: And the Activity [29]?
A: 94%

Q: And the Activity [30]?
A: 101%
